# Sampled rows, rich in hits. Any-hit rate of the full collection: about 2.5%.
# TRPC6 inhibitor = mouse TRPC6 channel inhibitors, primary screen, cell-based, HEK293, membrane potential dye; hit rate 1.1% among 310,000; Short transient receptor potential channel 6 (Mus musculus), Q61143; ACh-evoked depolarization; stronger effect = lower value; B-score at 10 µM;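 active = B-score under library mean minus 3 SD, initial fluorescence not abnormally high, positive integrated signal ratio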;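 also: B-score derived from integrated fluorescence ratio over the kinetic read; more negative B-score means stronger inhibition of depolarization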
# DSG3 Ab inh = inhibitors of pemphigus antibody binding to DSG3, primary screen, biochemical, bead-based, flow cytometry, scFv-GFP; DSG3-coupled beads, scFv-anti-DSG3-GFP binding; stronger effect = lower value; binding (percent of control), % at 10 µM; hit rate 0.48% among 310,000; AID 588358, 2011;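 active = binding more than 3 SD below its plate's average and above zero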
# TRPC4 act = activators of mouse TRPC4 channel, primary screen, Fluo4 calcium, HEK293 TRPC4beta/mu-opioid cells. Short transient receptor potential channel 4 (Mus musculus), Q9QUQ5. Fluo4 calcium fluorescence; stronger effect = higher value. B-score at 10 µM. hit rate 0.49% among 310,000;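 active = B-score above 5 SD of library B-scores, and initial fluorescence ratio not above library mean plus 5 SD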;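 also: positive B-score marks a calcium rise read as TRPC4 activation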
# Target sequence (Q9QUQ5 whole entry, looked up): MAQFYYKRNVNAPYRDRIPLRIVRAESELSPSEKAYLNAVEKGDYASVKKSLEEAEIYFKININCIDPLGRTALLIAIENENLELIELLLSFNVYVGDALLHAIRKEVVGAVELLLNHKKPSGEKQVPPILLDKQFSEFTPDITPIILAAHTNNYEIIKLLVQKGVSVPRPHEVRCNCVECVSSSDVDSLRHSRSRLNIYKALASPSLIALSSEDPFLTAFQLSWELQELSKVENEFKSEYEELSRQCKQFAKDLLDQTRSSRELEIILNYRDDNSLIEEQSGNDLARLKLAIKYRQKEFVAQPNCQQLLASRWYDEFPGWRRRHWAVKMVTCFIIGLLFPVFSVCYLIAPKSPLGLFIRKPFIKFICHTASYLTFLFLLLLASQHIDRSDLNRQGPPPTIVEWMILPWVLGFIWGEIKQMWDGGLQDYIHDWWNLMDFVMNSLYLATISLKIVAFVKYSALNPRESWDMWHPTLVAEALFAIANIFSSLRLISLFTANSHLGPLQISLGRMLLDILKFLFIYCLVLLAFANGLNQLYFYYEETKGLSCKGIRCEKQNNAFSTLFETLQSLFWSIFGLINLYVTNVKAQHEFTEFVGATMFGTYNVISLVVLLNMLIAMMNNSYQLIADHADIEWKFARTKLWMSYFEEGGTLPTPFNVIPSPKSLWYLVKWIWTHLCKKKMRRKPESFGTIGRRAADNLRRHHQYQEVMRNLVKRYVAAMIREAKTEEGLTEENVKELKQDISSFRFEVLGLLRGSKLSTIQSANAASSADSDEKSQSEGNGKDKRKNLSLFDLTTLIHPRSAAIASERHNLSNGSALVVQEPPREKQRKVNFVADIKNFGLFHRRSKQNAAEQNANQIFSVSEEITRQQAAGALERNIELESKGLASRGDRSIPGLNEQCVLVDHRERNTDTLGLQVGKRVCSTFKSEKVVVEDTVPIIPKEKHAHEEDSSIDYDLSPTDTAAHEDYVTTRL
#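 Assay system – TRPC4beta and mu-opioid receptor HEK293 stable cells · Measured by – Fluo4 fluorescence, kinetic · Schedule – dye loading 45 min room temperature, 110 s kinetic read · Read-out – B-scored integrated calcium fluorescence ratio · Controls – buffer and maximal DAMGO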
# TRPC6 activator = mouse TRPC6 channel activators, primary screen, cell-based, HEK293, membrane potential dye; Short transient receptor potential channel 6 (Mus musculus), Q61143; B-score at 10 µM; HEK293-TRPC6 membrane potential dye fluorescence; stronger effect = higher value; hit rate 0.13% among 310,000; AID 2550, 2010;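 active = B-score of the integrated fluorescence ratio above library mean plus 3 SD, and starting fluorescence ratio within library mean plus 5 SD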;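 also: higher score means more depolarization so channel activation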
# TRPC4 potent = positive allosteric modulators of TRPC4, primary screen, cell-based, mouse TRPC4beta, HEK293 mu-opioid, Fluo-4 calcium. Short transient receptor potential channel 4 (Mus musculus), Q9QUQ5. hit rate 0.42% among 310,000. DAMGO EC20, Fluo-4 Ca2+ flux; stronger effect = higher value. B-score at 10 µM;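 active = B-score of calcium response area above 5 SD of library B-scores, with initial fluorescence ratio within 5 SD of library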
# TRPC4 block = inhibitors of mouse TRPC4 channel, primary screen, Fluo4 calcium, HEK293 TRPC4beta/mu-opioid cells; Short transient receptor potential channel 4 (Mus musculus), Q9QUQ5; DAMGO-evoked Fluo4 calcium flux; stronger effect = lower value; B-score at 10 µM; hit rate 0.39% among 300,000; AID 2247, 2010;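 active = B-score over 3 SD under the library average, no early fluorescence shift, positive overall ratio signal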
#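 System: stable TRPC4beta/mu-opioid receptor HEK293 cells; Dosing: single-point compound dosing; Measured by: Fluo4 Ca2+ flux fluorescence; Read-out basis: per-well B score of integrated baseline-normalized Fluo4 ratio.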
# TRPC4 spec 2 = mouse TRPC4 off-target activity of TRPC6 inhibitors, second screen; shares compounds with TRPC6 inhibitor; inhibition, % at 10 µM; hit rate 42% among 920; HEK293 TRPC4/MOR, membrane potential dye fluorescence; channel activated by saturating DAMGO dose; AID 2776;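 active = compounds whose fluorescence signal differed from control wells by over 3 SD, either direction, in both duplicate plates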
# TRPC4 spec = mouse TRPC4 modulation by TRPC6 hits, confirmation, selectivity assay for TRPC6 inhibitor project, cell-based, HEK293 TRPC4/mu-opioid, membrane potential dye | shares compounds with TRPC6 inhibitor | membrane potential fluorescence | activity change, negative = inhibition, % at 10 µM | hit rate 61% among 920 | AID 2777, 2010;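 active = rise or fall in signal beyond 3 SD of buffer-only wells in both replicate plates, either sign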;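 also: integrated kinetic ratio of fluorescence range over baseline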
# HEK293 MPD ctr 2-1 = nonspecific membrane potential effects, parental HEK293, confirmation, counter-screen for TRPC6 inhibitor project, cell-based, second counter screen. shares compounds with TRPC6 inhibitor. parental HEK293 membrane potential dye fluorescence; maximal acetylcholine challenge after compound addition. signal change vs control, % at 10 µM. hit rate 31% among 920. AID 2779, 2010;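 active = membrane potential signal moving either way by over 3 SD of the maximum-effect control, in both duplicate plates, meaning non-specific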
# HEK293 MPD ctr-1 = membrane potential modulation in parental HEK293, confirmation, counter-screen for TRPC6 inhibitor project, cell-based; parental HEK293 membrane potential dye fluorescence; hit rate 60% among 920; shares compounds with TRPC6 inhibitor; membrane potential signal change, % at 10 µM;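 active = membrane potential signal shifting up or down by more than 3 SD of buffer-only wells, on both duplicate plates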
# HEK293 MPD ctr-2 = parental HEK293 membrane potential modulation, confirmation, counter-screen for TRPC6 modulator project, cell-based; AID 488924, 2010; shares compounds with TRPC6 inhibitor; hit rate 51% among 2,400; membrane potential signal change, % at 10 µM; membrane potential dye fluorescence;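 active = membrane potential signal moves up or down beyond 5 SD from buffer-only wells, on both duplicate plates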
# HEK293 MPD ctr 2-2 = parental HEK293 nonspecific activity of TRPC6 modulators, second screen | shares compounds with TRPC6 inhibitor | membrane potential dye fluorescence; after compound, maximal acetylcholine stimulation | inhibition, % at 10 µM | hit rate 14% among 2,400 | AID 488926;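 active = membrane potential signal drops by more than 5 SD from the mean control signal, in both duplicate plates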
# TRPC4 ctr mod = TRPC4 modulation by TRPC6 hit compounds, confirmation, selectivity assay for TRPC6 modulator project, cell-based, HEK293 TRPC4/mu-opioid, membrane potential dye, mouse. shares compounds with TRPC6 inhibitor. membrane potential fluorescence. percent change from control (negative = decrease, positive = increase), % at 10 µM. hit rate 69% among 2,400;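 active = membrane potential signal moved up or down beyond 5 SD of buffer control wells, in both duplicate plates, actives on both sides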
# TRPC4 ctr inh 2 = second selectivity test of TRPC6 modulators against mouse TRPC4 | HEK293 TRPC4/mu-opioid, membrane potential dye fluorescence; stimulated with maximal-effect DAMGO | AID 488928 | hit rate 55% among 2,400 | inhibition, % at 10 µM | shares compounds with TRPC6 inhibitor;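 active = drop in membrane potential signal beyond 5 SD of the control wells in both duplicate plates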;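 also: TRPC4 counter screen for TRPC6 hits run under conditions tuned for TRPC6 not TRPC4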
# TRPC6 inh conf = mouse TRPC6 channel inhibitors, confirmation, HEK293 cells, membrane potential dye, duplicate; shares compounds with TRPC6 inhibitor; ACh-evoked depolarization; inhibition, % at 10 µM; hit rate 43% among 3,300; AID 488960, 2010;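 active = fluorescence ratio falls more than 5 SD below the full-stimulation control mean, in both duplicate runs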;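 also: integrated fluorescence ratio of peak minus minimum over baseline after agonist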
# TRPC6 act conf = mouse TRPC6 channel activators, confirmation, HEK293 cells, membrane potential dye, duplicate; shares compounds with TRPC6 inhibitor; HEK293-TRPC6 membrane potential dye fluorescence, FDSS; activation, % at 10 µM; hit rate 11% among 2,800; AID 488961, 2010;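 active = ratio signal rise beyond 5 SD above unstimulated control wells' mean, seen in both duplicate runs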
# Hits are given with their value; – = inactive; · = no result given; ! = a repeat was not active.
SMILES,TRPC6 inhibitor,DSG3 Ab inh,TRPC4 act,TRPC6 activator,TRPC4 potent,TRPC4 block,HEK293 MPD ctr-2,HEK293 MPD ctr 2-2,TRPC4 ctr mod,TRPC4 ctr inh 2,TRPC6 inh conf,TRPC6 act conf,others
O=C1CC(c2ccco2)CC(O)=C1C=NCCN1CCNCC1 (configuration not stated),-8.7,·,–,–,–,–,·,·,·,·,–,–,TRPC4 spec 2=–;TRPC4 spec=–;HEK293 MPD ctr 2-1=–;HEK293 MPD ctr-1=–
COCCCNC(=S)N1CCCN(c2nc3cc(C)c(C)cc3cc2C#N)CC1,-5.2,–,–,–,–,–,–,–,–,–,60%,·,
COCc1[nH]nc2c1C(c1c(F)cccc1Cl)C(C#N)=C(N)O2 (configuration not stated),-5.6,–,–,–,–,–,–,–,–,–,–,–,
CC(C)(C)NCc1cc(Cl)ccc1OCc1ccccc1F,-8.1,–,–,18,–,–,488%,–,106%,84%,100%,152%,
Cc1nc(NC(=O)COC(=O)c2cccs2)c(Cl)cc1Cl,·,–,·,·,·,·,·,·,·,·,·,·,
COc1cc(/C=C2\SC(=S)N(NS(=O)(=O)c3ccccc3)C2=O)ccc1O,–,–,–,15,–,–,490%,74%,64%,–,–,57%,
CC(C)(C)NCc1cc(Cl)ccc1OCc1cccs1,-8,–,–,–,–,–,·,·,·,·,108%,·,TRPC4 spec 2=40%;TRPC4 spec=58%;HEK293 MPD ctr 2-1=30%;HEK293 MPD ctr-1=32%
Cc1ccc2nc3c(c(N)c2c1)CCN3c1ccccc1,–,–,–,–,–,–,·,·,·,·,·,·,
O=C1C2CCCN2C(c2ccco2)N1c1ccc(F)cc1 (configuration not stated),–,–,–,–,–,–,·,·,·,·,·,·,
CCN1CCCC1CNC(=O)c1cc(COc2ccc(C)c(C)c2)on1 (configuration not stated),–,–,–,–,–,–,·,·,·,·,·,·,
Cc1ccc(CN2CC(C(=O)N3CCN(S(=O)(=O)c4cccc(F)c4)CC3)CC2=O)cc1 (configuration not stated),–,–,–,–,–,–,·,·,·,·,·,·,
CCC(CC)c1nnc(NC(=O)C2=NNC(=O)CC2)s1,–,–,–,–,–,–,·,·,·,·,·,·,
COc1cccc(CN2CCN(C(=O)c3cccc(OC)c3)CC2)c1,–,–,–,–,–,–,·,·,·,·,·,·,
Cc1ccc(CSCC(=O)Nc2ccc(N3CCOCC3)cc2N2CCOCC2)cc1,–,–,–,–,–,–,·,·,·,·,·,·,
CCN(CC)CC(O)COc1ccc2c(c1)c(C(C)=O)c(C)n2-c1ccccc1 (configuration not stated),-5.5,–,–,–,–,–,–,–,–,74%,50%,–,
Cc1ccc(S(=O)(=O)N2CCCCC2)cc1C(=O)Nc1ccc(S(=O)(=O)Nc2ncccn2)cc1,–,–,–,–,–,–,·,·,·,·,·,·,
CCCCN1C=CC(=C2N=c3cccc([N+](=O)[O-])c3=N2)C=C1,-5.6,–,–,–,–,–,-132%,78%,-20%,49%,58%,–,
CC(C)C(O)(C#CCN1CCCCCC1)c1ccccc1 (configuration not stated),-7.12,–,–,–,–,–,·,·,·,·,60.7%,·,TRPC4 spec 2=–;TRPC4 spec=13.0%;HEK293 MPD ctr 2-1=–;HEK293 MPD ctr-1=10.5%
CC(=Nc1ccccc1)c1sc2ccccc2c1O,–,–,–,13,–,–,395%,–,56%,–,–,116%,
O=C(c1ccc(Oc2cc(Cl)cc(Cl)c2)o1)N1CCCCC1,-5.6,–,–,–,–,–,–,–,–,–,–,–,
Cc1ccc(CNC(=O)c2cc3cc(Br)ccc3oc2=N)cc1,–,–,–,–,–,–,·,·,·,·,·,·,
Cc1nc(NCCCn2ccnc2)c2ccccc2n1,-7.7,–,–,–,–,–,-237%,61%,-38%,38%,52%,–,
CC1CCN(C(=O)CCC(=O)Nc2nnc(C(F)(F)F)s2)CC1,–,–,–,–,–,–,·,·,·,·,·,·,
CCOC(=O)C1=C(N)OC2=C(C(=O)CC(C)(C)C2)C1c1ccc(C)s1 (configuration not stated),–,–,–,–,–,–,·,·,·,·,·,·,
CN(CCC#N)C(=S)Nc1ccc(S(=O)(=O)N2CCOCC2)cc1,–,–,–,–,–,–,·,·,·,·,·,·,
Cc1cccc(C(=O)NNC2=C(C(=O)C(F)(F)F)CCC2)c1O,-7.6,–,–,–,–,–,·,·,·,·,–,–,TRPC4 spec 2=–;TRPC4 spec=-12%;HEK293 MPD ctr 2-1=–;HEK293 MPD ctr-1=-190%
